We go through 25 molecules from ChEMBL document CHEMBL4834429, “Discovery of Nanomolar Melanocortin-3 Receptor (MC3R)-Selective Small Molecule Pyrrolidine Bis-Cyclic Guanidine Agonist Compounds Via a High-Throughput "Unbiased" Screening Campaign” (J Med Chem, 2021).

Holding throughout (format): functional, cell-based
Assay [1] concerns the target Melanocyte-stimulating hormone receptor (Mus musculus, UniProt Q01727). Put plainly: Agonist activity at mouse melanocortin receptor 1 expressed in HEK293 cells assessed as stimulation of intracellular cAMP accumulation incubated for 24 hrs by beta-galactosidase reporter gene assay. Background: Cyclic AMP is a second messenger, typically raised through Gs and lowered through Gi signalling.

The target in the next assay is Melanocortin receptor 3 (Mus musculus, UniProt P33033). Put plainly: Agonist activity at mouse melanocortin receptor 3 expressed in HEK293 cells assessed as stimulation of intracellular cAMP accumulation incubated for 24 hrs by beta-galactosidase reporter gene assay.
Chain of Melanocortin receptor 3 (P33033 whole entry): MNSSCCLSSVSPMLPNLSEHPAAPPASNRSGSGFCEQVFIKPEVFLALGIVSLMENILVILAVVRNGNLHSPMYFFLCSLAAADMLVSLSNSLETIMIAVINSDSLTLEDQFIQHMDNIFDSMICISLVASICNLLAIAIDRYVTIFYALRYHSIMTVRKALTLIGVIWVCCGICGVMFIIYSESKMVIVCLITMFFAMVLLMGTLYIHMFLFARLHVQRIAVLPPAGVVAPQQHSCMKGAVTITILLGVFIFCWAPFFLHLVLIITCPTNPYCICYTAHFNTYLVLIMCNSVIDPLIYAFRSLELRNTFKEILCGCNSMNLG
In another assay the target is Melanocortin receptor 5 (Mus musculus, UniProt P41149). Briefly: Agonist activity at mouse melanocortin receptor 5 expressed in HEK293 cells assessed as stimulation of intracellular cAMP accumulation incubated for 24 hrs by beta-galactosidase reporter gene assay.
Chain of Melanocortin receptor 5 (P41149 whole entry): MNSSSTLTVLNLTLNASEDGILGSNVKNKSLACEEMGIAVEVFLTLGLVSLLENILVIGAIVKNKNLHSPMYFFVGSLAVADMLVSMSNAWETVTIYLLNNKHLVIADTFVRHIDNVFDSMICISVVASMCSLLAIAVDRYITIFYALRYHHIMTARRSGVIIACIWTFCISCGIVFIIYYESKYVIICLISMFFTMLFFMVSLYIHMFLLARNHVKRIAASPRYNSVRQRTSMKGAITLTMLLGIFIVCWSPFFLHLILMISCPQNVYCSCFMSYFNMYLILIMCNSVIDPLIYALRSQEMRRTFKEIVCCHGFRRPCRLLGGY
Assay [2] deals with Melanocortin receptor 3 (Mus musculus) (UniProt P33033). Put plainly: Agonist activity at mouse melanocortin receptor 3 expressed in HEK293 cells assessed as stimulation of intracellular cAMP accumulation at 10 uM incubated for 24 hrs by beta-galactosidase reporter gene assay relative to control. In outline:
(§1)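 After lysis, ONPG hydrolysis was read at 405 nm and normalized to Bradford protein and maximal NDP-MSH response. Duplicates, ≥3 independent experiments; 100 μM dropped from fits where toxic.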

The target in assay [3] is T1, Melanocortin receptor 4 (Mus musculus, UniProt P56450). Briefly: Agonist activity at mouse melanocortin receptor 4 expressed in HEK293 cells assessed as stimulation of intracellular cAMP accumulation incubated for 24 hrs by beta-galactosidase reporter gene assay. The method in brief: as §1
T1 sequence (P56450 whole entry): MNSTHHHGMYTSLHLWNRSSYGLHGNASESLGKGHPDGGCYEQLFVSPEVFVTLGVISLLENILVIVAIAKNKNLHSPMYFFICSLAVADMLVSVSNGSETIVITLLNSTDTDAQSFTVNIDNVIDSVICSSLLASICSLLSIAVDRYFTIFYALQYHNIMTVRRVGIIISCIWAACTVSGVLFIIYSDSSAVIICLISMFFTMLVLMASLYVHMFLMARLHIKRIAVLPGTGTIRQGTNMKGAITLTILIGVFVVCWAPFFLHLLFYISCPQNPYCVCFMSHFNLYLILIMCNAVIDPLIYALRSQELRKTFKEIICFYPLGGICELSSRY
The target in assay [4] is Melanocortin receptor 4 (Mus musculus) (UniProt P56450). Put plainly: Agonist activity at mouse melanocortin receptor 4 expressed in HEK293 cells assessed as stimulation of intracellular cAMP accumulation at 10 uM incubated for 24 hrs by beta-galactosidase reporter gene assay relative to control. In outline:
as §1

For assay [5], the target named is T1, Melanocortin receptor 4. Briefly: Antagonist activity at mouse melanocortin receptor 4 expressed in HEK293 cells assessed as inhibition of NDP-MSH-induced intracellular cAMP accumulation incubated for 24 hrs by beta-galactosidase reporter gene assay. The note with it: read-out: pA2 (converted).
The target of assay [6] is Melanocyte-stimulating hormone receptor (Mus musculus) (UniProt Q01727). Put plainly: Agonist activity at mouse melanocortin receptor 1 expressed in HEK293 cells assessed as stimulation of intracellular cAMP accumulation at 10 uM incubated for 24 hrs by beta-galactosidase reporter gene assay relative to control. The method in brief:
as §1

Chain of Melanocortin receptor 3 (Mus musculus) (P33033 whole entry): as the sequence (P33033 whole entry) above
Chain of Melanocortin receptor 4 (Mus musculus) (P56450 whole entry): as the sequence (P56450 whole entry) above
Chain of Melanocyte-stimulating hormone receptor (Mus musculus) (Q01727 whole entry, looked up): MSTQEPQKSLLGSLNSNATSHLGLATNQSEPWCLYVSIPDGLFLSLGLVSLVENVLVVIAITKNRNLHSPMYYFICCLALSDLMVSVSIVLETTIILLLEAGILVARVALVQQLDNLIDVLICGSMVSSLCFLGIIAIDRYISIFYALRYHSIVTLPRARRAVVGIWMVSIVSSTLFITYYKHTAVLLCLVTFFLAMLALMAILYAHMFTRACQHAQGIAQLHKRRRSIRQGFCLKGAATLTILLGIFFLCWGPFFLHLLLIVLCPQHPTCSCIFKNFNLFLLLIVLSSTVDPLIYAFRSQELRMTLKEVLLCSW
Chain of Melanocyte-stimulating hormone receptor (Q01727 whole entry): as the sequence (Q01727 whole entry, looked up) above

With `CC(C)CCCN1C(=N)N([C@H](CC2CCCCC2)CN2CCC[C@H]2CN2C(=N)NC[C@H]2C(C)C)C[C@H]1[C@@H](C)O`, the EC50 (commonly the midpoint of the concentration-response curve) in assay [1] came to 700 nM; at Melanocortin receptor 3, 5200 nM; on Melanocortin receptor 5, 740 nM.
For the molecule `CCC[C@@H]1CN([C@H](Cc2ccccc2)CN2CCC[C@H]2CN2C(=N)NC[C@H]2CC(C)C)C(=N)N1CC12CC3CC(CC(C3)C1)C2`, the EC50 in assay [1] worked out at 7000 nM; on Melanocortin receptor 4 [3] it was 1330 nM; at Melanocortin receptor 5, 610 nM. Besides, the Emax – broadly, the greatest response seen or fitted, relative to the assay's reference – in assay [2] (filed as agonist) was determined as 74%.
For the molecule `CC(C)C[C@@H]1CNC(=N)N1C[C@@H]1CCCN1C[C@@H](CC1CCCCC1)N1C[C@@H]([C@@H](C)O)N(CC23CC4CC(CC(C4)C2)C3)C1=N`, the EC50 is 330 nM in assay [1], 240 nM at Melanocortin receptor 3, 650 nM on Melanocortin receptor 4 [3] and 340 nM at Melanocortin receptor 5. Moreover, the Emax in assay [4] (filed as agonist) was 55%.
On to `CC(C)C[C@@H]1CNC(=N)N1C[C@@H]1CCCN1C[C@@H](Cc1ccccc1)N1C[C@@H](C(C)C)N(CC2CCC(C(C)(C)C)CC2)C1=N` (stereo partly specified), for which the EC50 in assay [1] came to 6800 nM; on Melanocortin receptor 5, 560 nM. In addition, the Emax in assay [2] (filed as agonist) was 62%.
In the case of `CC(C)CCCN1C(=N)N([C@H](CC2CCCCC2)CN2CCC[C@H]2CN2C(=N)NC[C@H]2CC(C)C)C[C@H]1[C@@H](C)O`, the values for the EC50 (in assay [1]; on Melanocortin receptor 5) were 7300 nM and 630 nM, respectively. For the same molecule, the figures for the Emax in assay [2] (filed as agonist) and in assay [4] (filed as agonist) were 58% and 10%, respectively.
Consider `CC(C)[C@@H]1CNC(=N)N1C[C@@H]1CCCN1C[C@@H](Cc1ccccc1)N1C[C@@H]([C@@H](C)O)N(CC2CCC(C(C)(C)C)CC2)C1=N` (stereo partly specified), for which the 50% effective concentration (EC50) was found to be 600 nM in assay [1], 420 nM at Melanocortin receptor 3 and 490 nM at Melanocortin receptor 5. Besides, the Kb at Melanocortin receptor 4 [5] is 316 nM.
Consider `CCC[C@@H]1CN([C@H](Cc2ccccc2)CN2CCC[C@H]2CN2C(=N)NC[C@H]2C(C)C)C(=N)N1CC1CCC(C(C)(C)C)CC1` (stereo partly specified), for which the EC50 was found to be 2300 nM in assay [1], 6200 nM on Melanocortin receptor 3 and 940 nM at Melanocortin receptor 5. In addition, the Emax in assay [4] worked out at 27%.
For `CC(C)CCCN1C(=N)N([C@H](CC2CCCCC2)CN2CCC[C@H]2CN2C(=N)NC[C@H]2CC(C)C)C[C@H]1C(C)C`, the Emax stood at 50% in assay [6] (filed as agonist), 33% in assay [2] and 51% in assay [4] (filed as agonist). On Melanocortin receptor 5, the EC50 worked out at 1850 nM.
Regarding `CC(C)[C@@H]1CNC(=N)N1C[C@@H]1CCCN1C[C@@H](Cc1ccccc1)N1C[C@@H](C(C)C)N(CC23CC4CC(CC(C4)C2)C3)C1=N`, the EC50 in assay [1] is 47800 nM; on Melanocortin receptor 3 it was 4000 nM; at Melanocortin receptor 5, 660 nM. Also, the Emax in assay [4] (filed as agonist) turned out to be 54%.
As for `CCC[C@@H]1CN([C@H](CC2CCCCC2)CN2CCC[C@H]2CN2C(=N)NC[C@H]2CC(C)C)C(=N)N1CCCC(C)C`, the EC50 amounted to 2300 nM in assay [1], 6700 nM on Melanocortin receptor 4 [3] and 1800 nM on Melanocortin receptor 5. The Emax in assay [2] (filed as agonist) is 58%.
Turning to `CCC[C@@H]1CN([C@H](CC2CCCCC2)CN2CCC[C@H]2CN2C(=N)NC[C@H]2CC(C)C)C(=N)N1CC1CCC(C(C)(C)C)CC1` (stereo partly specified), the EC50 was determined as 500 nM in assay [1] and 530 nM on Melanocortin receptor 5. In addition, the Emax in assay [2] (filed as agonist) stood at 75%; in assay [4] (filed as agonist) it was 65%.
`CC(C)C[C@@H]1CNC(=N)N1C[C@@H]1CCCN1C[C@@H](CC1CCCCC1)N1C[C@@H]([C@@H](C)O)N(CC2CCC(C(C)(C)C)CC2)C1=N` (stereo partly specified): the 50% effective concentration (EC50) in assay [1] amounted to 300 nM; on Melanocortin receptor 3, 210 nM; on Melanocortin receptor 4 [3], 270 nM; at Melanocortin receptor 5, 140 nM. Also, the Emax in assay [4] (filed as agonist) is 45%.
As for `CSCC[C@H](NC(=O)[C@H](CO)NC(=O)[C@H](Cc1ccc(O)cc1)NC(=O)[C@@H](N)CO)C(=O)N[C@@H](CCC(=O)O)C(=O)N[C@@H](Cc1c[nH]cn1)C(=O)N[C@@H](Cc1ccccc1)C(=O)N[C@@H](CCCN=C(N)N)C(=O)N[C@@H](Cc1c[nH]c2ccccc12)C(=O)NCC(=O)N[C@@H](CCCCN)C(=O)N1CCC[C@H]1C(=O)N[C@H](C(=O)O)C(C)C`, the EC50 stood at 1.6 nM on Melanocortin receptor 4 [3] and 0.7 nM on Melanocortin receptor 5.
`CC(C)C[C@@H]1CNC(=N)N1C[C@@H]1CCCN1C[C@@H](CC1CCCCC1)N1C[C@@H](C(C)C)N(CC23CC4CC(CC(C4)C2)C3)C1=N`: the EC50 worked out at 570 nM in assay [1] and 500 nM on Melanocortin receptor 5. In addition, the Emax in assay [2] (filed as agonist) is 70%; in assay [4] (filed as agonist), 50%.
In the case of `CC(C)[C@@H]1CNC(=N)N1C[C@@H]1CCCN1C[C@@H](Cc1ccccc1)N1C[C@@H](C(C)C)N(CC2CCC(C(C)(C)C)CC2)C1=N` (stereo partly specified), the figures for the EC50 (in assay [1]; at Melanocortin receptor 5) were 29100 nM and 600 nM, respectively. Also, the Emax in assay [2] (filed as agonist) was 68%.
For the molecule `CC(C)[C@@H]1CNC(=N)N1C[C@@H]1CCCN1C[C@@H](CC1CCCCC1)N1C[C@@H](C(C)C)N(CC23CC4CC(CC(C4)C2)C3)C1=N`, the EC50 was 300 nM in assay [1], 3700 nM on Melanocortin receptor 3 and 580 nM on Melanocortin receptor 5. In addition, the Emax in assay [4] (filed as agonist) amounted to 40%.
Turning to `CC(C)C[C@@H]1CNC(=N)N1C[C@@H]1CCCN1C[C@@H](Cc1ccccc1)N1C[C@@H]([C@@H](C)O)N(CC2CCC(C(C)(C)C)CC2)C1=N` (stereo partly specified), in assay [6] (filed as agonist), the Emax amounted to 58%. Besides, the EC50 on Melanocortin receptor 3 was 310 nM; on Melanocortin receptor 5, 530 nM.
Consider `CC(C)CCCN1C(=N)N([C@H](CC2CCCCC2)CN2CCC[C@H]2CN2C(=N)NC[C@H]2C(C)C)C[C@H]1C(C)C`, for which the EC50 in assay [1] is 6100 nM; on Melanocortin receptor 5, 1700 nM. Further, the Emax in assay [2] (filed as agonist) and in assay [4] (filed as agonist) was 51% in each case.
With `O=C(N[C@@H](Cc1ccc(Cl)cc1)C(=O)N1CCC(Cn2cncn2)(C2CCCCC2)CC1)[C@H]1Cc2ccccc2CN1`, the EC50 at Melanocortin receptor 4 [3] was found to be 0.9 nM.
Take `CC(C)C[C@@H]1CNC(=N)N1C[C@@H]1CCCN1C[C@@H](Cc1ccccc1)N1C[C@@H](C(C)C)N(CC23CC4CC(CC(C4)C2)C3)C1=N`: the EC50 in assay [1] was 15500 nM; on Melanocortin receptor 4 [3] it was 8200 nM; at Melanocortin receptor 5 it was 440 nM. In addition, the Emax in assay [2] (filed as agonist) came out at 67%.
As for `CCC[C@@H]1CN([C@H](CC2CCCCC2)CN2CCC[C@H]2CN2C(=N)NC[C@H]2CC(C)C)C(=N)N1CC12CC3CC(CC(C3)C1)C2`, the Emax in assay [6] (filed as agonist) amounted to 70%; in assay [2] (filed as agonist), 67%; in assay [4] (filed as agonist), 51%. Moreover, at Melanocortin receptor 5, the EC50 was found to be 470 nM.
For `CC(C)[C@@H]1CNC(=N)N1C[C@@H]1CCCN1C[C@@H](CC1CCCCC1)N1C[C@@H](C(C)C)N(CC2CCC(C(C)(C)C)CC2)C1=N` (stereo partly specified), the EC50 worked out at 290 nM in assay [1], 4300 nM on Melanocortin receptor 3 and 510 nM at Melanocortin receptor 5. Further, the Emax in assay [4] stood at 28%.
In the case of `CCC[C@@H]1CN([C@H](CC2CCCCC2)CN2CCC[C@H]2CN2C(=N)NC[C@H]2C(C)C)C(=N)N1CCCC(C)C`, the Emax in assay [6] (filed as agonist) is 51%; in assay [2] (filed as agonist), 51%; in assay [4] (filed as agonist), 40%. Also, the EC50 on Melanocortin receptor 5 was 1040 nM.
For the molecule `CCC[C@@H]1CN([C@H](Cc2ccccc2)CN2CCC[C@H]2CN2C(=N)NC[C@H]2CC(C)C)C(=N)N1CC1CCC(C(C)(C)C)CC1` (stereo partly specified), the Emax came out at 38% in assay [6], 73% in assay [2] (filed as agonist) and 28% in assay [4]. In addition, the EC50 at Melanocortin receptor 5 was 480 nM.
On to `CC(C)CCCN1C(=N)N([C@H](Cc2ccccc2)CN2CCC[C@H]2CN2C(=N)NC[C@H]2CC(C)C)C[C@H]1C(C)C`, for which the Emax in assay [4] (filed as agonist) is 10%. Moreover, at Melanocortin receptor 5, the EC50 turned out to be 1260 nM.
